According to ChEMBL document CHEMBL1127574, “Design and synthesis of ellipticinium salts and 1,2-dihydroellipticines with high selectivities against human CNS cancers in vitro” (1994):

Assays:
Format in all cases: functional
Conditions in all cases: Homo sapiens
Malme-3M = experiment: Tested in vitro for cytotoxicity in MALME-3M
How it was run: (§1)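 Compounds dissolved in DMSO, then diluted 500-fold into aqueous medium. The resulting aqueous solutions or suspensions were added to the cultured human tumour cell lines, and the cells were exposed for 48 h. Growth was read colorimetrically in one of two ways: a metabolic assay in which viable cells reduce a tetrazolium salt to a formazan dye, or a protein stain for total cellular protein.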

A549 = experiment: Tested in vitro for cytotoxicity in A549/ATCC cell lines; how it was run: as §1
SF-268 = experiment: Tested in vitro for cytotoxicity in SF-268 cell lines; how it was run: as §1
COLO 205 = experiment: Tested in vitro for cytotoxicity in COLO 205 cell lines; how it was run: as §1
CAKI-1 = experiment: Tested in vitro for cytotoxicity in CAKI-1 cell lines; how it was run: as §1
DMS-114 = experiment: Tested in vitro for cytotoxicity in DMS114 cell lines; how it was run: as §1
IGROV-1 = experiment: Tested in vitro for cytotoxicity in IGROV1 cell lines; how it was run: as §1
CCRF-CEM = experiment: Tested in vitro for cytotoxicity in CCRF-CEM cell lines; how it was run: as §1

Row | SMILES | GI50 (Malme-3M) [µM] | GI50 (A549) [µM] | GI50 (SF-268) [µM] | GI50 (COLO 205) [µM] | GI50 (CAKI-1) [µM] | GI50 (DMS-114) [µM] | GI50 (IGROV-1) [µM] | GI50 (CCRF-CEM) [µM]
1 | Cc1c2ccncc2c(C)c2c1[nH]c1ccccc12 [ELLIPTECINE] | 2.52 | 0.41 | 0.816 | 0.588 | 1.01 | 0.552 | 0.862 | 0.415
2 | COc1ccc2[nH]c3c(C)c4c(c(C)c3c2c1)CN(C)C=C4C=O | 40 | 75.7 | 1.12 | 16.2 | 73.2 | 2.5 | 31.2 | 60.4
3 | CC(=O)O[C@@H]1[C@@H](OC(C)=O)[C@@H](N2C=Cc3c(c(C)c4c([nH]c5ccccc54)c3C)C2)OC[C@@H]1OC(C)=O | 30.2 | 64 | 31 | 36.7 | > 100 | 15.6 | 24.1 | 29
